Assay outcomes as filed in PubChem BioAssay.
Most compounds without a hit are left out; they make up all but 27% or so of the library.
HIV Rev-RRE inh = inhibitors of HIV-1 Rev-RRE RNA interaction; P05866; Rev peptide-RRE RNA binding, FRET; inhibition, % at 8 µM; actives 0.79% (n = 97,000); AID 704;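 active means inhibition above the screen-wide mean plus 3 SD, cut at about 35% in these data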
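Test system: Cy5-tagged RRE RNA duplex with fluorescein-tagged Rev peptide | Read-out: % inhibition of FRET ratio versus controls | Probe or stimulus: Labelled Rev peptide | Incubation: 5 min RNA-compound premix plus 15 min binding step, 25 °C | Technique: FRET fluorescence readout | Benchmarks: DMSO low control, neomycin B high control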
Cav32 inh = blocks human Cav3.2 T-type calcium channel | O95180 | Cav3.2-expressing cells, Fluo-4 calcium fluorescence FDSS; active compounds read low | B-score at 10 µM | actives 4% (n = 100,000) | AID 449739;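 active means single-dose well whose peak fluorescence ratio is a statistical outlier from its plate by either plate-standardised score or position-corrected B-score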
CYP2C9 act = activators of human CYP2C9; activation factor at 5 µM; recombinant CYP2C9, luciferin-H conversion, luminescence; active compounds read high; factor 1 = untreated enzyme, 0 = blocked; actives 1.4% (n = 96,000); P11712;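 active means activation factor of 2 or more for CYP2C9 at a 5 µM dose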
CYP2C9 inhib = blocks human cytochrome P450 2C9; CYP2C9 Supersomes, luciferin-H conversion, luminescence; P11712; inhibition, % at 5 µM; actives 20% (n = 96,000);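 active means blocking of liver enzyme CYP2C9 beyond about 50% at 5 µM, limit read from the data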
CYP2C19 activ = increases human CYP2C19 enzyme activity | activation factor at 5 µM | P33261 | recombinant CYP2C19, luciferin-H EGE luminescence; active compounds read high; 0 = fully inhibited enzyme, 1 = untreated enzyme | AID 1025 | 96,000 tested, under 10 active;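 active means activation factor of at least 2 at 5 µM in the primary screen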
Target sequence (P33261 whole entry, looked up): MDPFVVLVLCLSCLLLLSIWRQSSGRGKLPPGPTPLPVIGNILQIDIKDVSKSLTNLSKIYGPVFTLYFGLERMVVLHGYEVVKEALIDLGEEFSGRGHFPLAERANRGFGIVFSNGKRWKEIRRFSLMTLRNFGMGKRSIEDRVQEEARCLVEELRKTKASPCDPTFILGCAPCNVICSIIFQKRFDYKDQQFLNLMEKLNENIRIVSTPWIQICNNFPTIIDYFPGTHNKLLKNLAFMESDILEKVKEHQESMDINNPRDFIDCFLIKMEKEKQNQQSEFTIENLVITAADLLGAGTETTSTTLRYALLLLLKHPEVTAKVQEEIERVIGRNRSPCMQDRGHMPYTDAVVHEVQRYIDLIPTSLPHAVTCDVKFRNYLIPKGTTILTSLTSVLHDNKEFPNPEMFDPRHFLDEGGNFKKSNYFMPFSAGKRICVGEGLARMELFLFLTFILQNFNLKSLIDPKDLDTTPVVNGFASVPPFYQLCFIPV
CYP2C19 inhib = inhibitors of human CYP2C19 | P33261 | CYP2C19 Supersomes, luciferin-H EGE luminescence, 30 min | inhibition, % at 5 µM | actives 21% (n = 96,000);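 active means CYP2C19 inhibition above a set limit at 5 µM in the primary screen, cut at about 50% in these data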
Of the large screens only hits and unclear results are named; the others gave an inactive call.

COc1ccc(CNc2oc(-c3cccc4ccccc34)nc2C#N)cc1	none (no result: CYP2C9 act, CYP2C9 inhib, CYP2C19 activ, CYP2C19 inhib)
CC(C)C(C(=O)NCc1ccco1)N(C(=O)CNS(=O)(=O)c1ccc(Cl)cc1)C1CCCC1 (configuration not stated)	Cav32 inh -7.3
Cc1cc2c(c(=O)n1CCCn1ccnc1)C(c1ccco1)C(C#N)=C(N)O2 (configuration not stated)	CYP2C9 inhib 100, CYP2C19 inhib 76
CCCC(=O)NC(=S)Nc1ccccc1F	none
COC(=O)CNc1c(-c2ccccc2)nc2ccc(Br)cn12	CYP2C9 inhib 77, CYP2C19 inhib 69
CCN1C(=O)Cc2cc(S(=O)(=O)N3CCOCC3)ccc21	none
COc1ccc(OCC(O)CNC(=O)c2ccc(Br)cc2)cc1 (configuration not stated)	CYP2C19 inhib 52
CCCn1c(CCNC(=O)c2cccs2)nc2ccccc21	none (no result: CYP2C9 act, CYP2C9 inhib, CYP2C19 activ, CYP2C19 inhib)
Fc1ccc(Cn2ccc(-c3cnc(-c4ccccc4)s3)n2)cc1	CYP2C9 inhib 96.9, CYP2C19 inhib 92.0
Nc1nc(SCC(=O)Nc2cc(-c3ccccc3)nn2-c2ccccc2)n[nH]1	CYP2C9 inhib 60, CYP2C19 inhib 94
CCOC(=O)c1c(C)[nH]c(C(=O)COC(=O)C(C)N2C(=O)C3CCCCC3C2=O)c1C (configuration not stated)	Cav32 inh -3.22, CYP2C9 inhib 51.8, CYP2C19 inhib 55.3
C#CCOCCOCCOCCNc1nc(N2CCN(C(=O)[C@H](CCCCN)n3cc(C(N)CO)nn3)CC2)nc(N2CCN(C(=O)[C@H](CCCCN)n3cc(C(N)COC(=O)C(F)(F)F)nn3)CC2)n1 (some centres not stated)	none (no result: HIV Rev-RRE inh, CYP2C9 act, CYP2C9 inhib, CYP2C19 activ, CYP2C19 inhib)
O=C(NC1=NCCS1)C1CC2CCC1C2 (configuration not stated)	none
CCCCc1ccc(-c2nc(-c3ccncc3)no2)cc1	CYP2C9 inhib 67, CYP2C19 inhib 84 (no result: HIV Rev-RRE inh)
CCCCCC/C(=N/O)c1ccccn1	none
Nc1nonc1-c1noc(CCCN2C(=O)c3ccccc3C2=O)n1	CYP2C19 inhib 57
CSc1nc(N)nc(SCC(=O)C(C)(C)C)c1C#N	CYP2C9 inhib 73 (no result: Cav32 inh)
COc1cccc(-n2c(C)nc3cc(C(=O)O)ccc32)c1	none
CC1(C)CN2C(=S)N(c3ccccc3)C(c3ccccc3)N2C1 (configuration not stated)	CYP2C9 inhib 66, CYP2C19 inhib 67
FC(F)Sc1ccc(NC(=S)NCC2CCCCC2)cc1	Cav32 inh -5.7, CYP2C19 inhib 96
O=C(O)C1C2C=CC(C2)C1C(=O)NCCc1cccc(Cl)c1 (configuration not stated)	none (no result: CYP2C9 act, CYP2C9 inhib, CYP2C19 activ, CYP2C19 inhib)
CCOc1ccc(CC(=O)NCc2ccc3c(c2)cc(C)n3C)cc1	Cav32 inh -8.1 (no result: HIV Rev-RRE inh, CYP2C9 act, CYP2C9 inhib, CYP2C19 activ, CYP2C19 inhib)
O=C(CCCC(=O)N1CCCc2ccccc21)N1CCCc2ccccc21	CYP2C19 inhib 95
N#CCCn1c(SCC(=O)c2c[nH]c3ccccc23)nc2ccccc21	CYP2C19 inhib 70.4
Cc1c([C@H]2[C@@H](CC#N)C2(C)C)c2ccccc2n1C	none
COc1ccc(C(=O)c2cn[nH]c2-c2cc(Cl)ccc2O)cc1	CYP2C9 inhib 92.4, CYP2C19 inhib 98.5
CC(NC(=O)Nc1ccccc1O)(C(F)(F)F)C(F)(F)F	none
CCCOC(=O)CN1C(=O)c2ccc(C(=O)OCCC)cc2C1=O	none
Cc1ccc(C)c(N2CCN(C(=O)CCCn3c(=S)[nH]c4cc5c(cc4c3=O)OCO5)CC2)c1	Cav32 inh -8.6, CYP2C9 inhib 77, CYP2C19 inhib 54
Cc1occc1C(=O)Nc1ccc(S(=O)(=O)N2CCN(C)CC2)cc1	none
CCOC(=O)C(C(=O)OCC)C(Nc1ccc(Br)cc1)c1ccccc1 (configuration not stated)	none
Cc1cc(Cl)c(S(=O)(=O)N2CCN(c3ccccc3)CC2)cc1OCC(N)=O	none (no result: CYP2C9 act, CYP2C9 inhib, CYP2C19 activ, CYP2C19 inhib)
CNc1nc(C)cc(C)c1S(=O)(=O)c1ccc(Cl)cc1	CYP2C19 inhib 66.4
O=C(CCSc1ccccc1)Nc1ncccn1	none
N#Cc1ccc(CSc2nnc(-c3cccc(S(=O)(=O)N4CCCCC4)c3)o2)cc1	Cav32 inh -7.5
Cc1cc(C)n2cc(CSc3nnnn3-c3ccccc3C)nc2n1	CYP2C9 act 2.7
CCC(=O)N1CCN(C(=O)CC)C1c1ccccc1	none
COc1ccc(Br)c(/C=N/NC(=O)COc2ccc(-c3ccccc3)cc2)c1	none
Cc1cc(C(=O)OCC(=O)c2ccc3c(c2)OCCO3)c(C)o1	CYP2C19 inhib 86.5
CC(SCc1ccccc1)C(=O)NC1CCCC1 (configuration not stated)	CYP2C9 inhib 74, CYP2C19 inhib 83
OCCN(Cc1ccccc1)Cc1ccccc1F	CYP2C19 inhib 77
CCOc1cccc(NC(=O)C2CC(=O)N(C)C(=Nc3ccccc3)S2)c1 (configuration not stated)	Cav32 inh -4.5, CYP2C9 inhib 74
